# pIC50: −log10 of the molar value. The source made the active and inactive calls. No cut-off for these calls is given here.
# System: not listed separately
# Assay: Antiproliferative activity against human HCT116 cells […] by MTT assay
# Type: functional, cell-based
# Settings: HCT-116
row,Structure (SMILES),pIC50
1,COc1c(NS(=O)(=O)c2ccc(C)cc2)cc(-c2ccc3nc(NC(C)=O)nn3c2)cc1C(N)=O,4.56
2,NC(=O)c1cc(-c2ccc3nc(NC(=O)C4CC4)sc3c2)cc(NS(=O)(=O)c2ccc(F)cc2)c1Cl,4.94
3,COc1c(NS(=O)(=O)c2ccc(F)cc2)cc(-c2ccc3nc(NC4CC4)sc3c2)cc1C(N)=O,< 4.30
4,Cn1c(=O)n(-c2ccc(C(C)(C)C#N)cc2)c2c3cc(-c4cnc5ccccc5c4)ccc3ncc21 [DACTOLISIB],6.49
5,COc1c(NS(=O)(=O)c2ccc(F)cc2)cc(-c2ccc3nc(NC(C)=O)sc3c2)cc1C(N)=O,5.71
6,COc1c(NS(=O)(=O)c2ccc(F)cc2)cc(-c2ccc3nc(NC(C)=O)nn3c2)cc1C(N)=O,4.60
7,COc1c(NS(=O)(=O)c2ccc(F)cc2)cc(-c2ccn3nc(NC(=O)C4CC4)nc3c2)cc1C(N)=O,< 4.30
8,COc1c(NS(=O)(=O)c2ccc(F)cc2)cc(-c2ccc3nc(NC(=O)C4CC4)sc3n2)cc1C(N)=O,5.60
9,COc1c(NS(=O)(=O)C2CC2)cc(-c2ccc3nc(NC(C)=O)nn3c2)cc1C(N)=O,4.44
10,COc1c(NS(=O)(=O)c2ccc(F)cc2)cc(-c2ccc3nc(NC(=O)C4CC4)sc3c2)cc1C(N)=O,5.70
11,COc1c(NS(=O)(=O)c2ccc(F)cc2)cc(-c2ccc3nc(NC(=O)C4CC4)nn3c2)cc1C(N)=O,4.36
12,COc1c(NS(=O)(=O)c2ccc(F)cc2)cc(-c2ccn3nc(N)nc3c2)cc1C(N)=O,< 4.30
13,COc1c(NS(=O)(=O)c2ccc(F)cc2)cc(-c2ccn3nc(NC(C)=O)nc3c2)cc1C(N)=O,4.49
14,CCOC(=O)CNc1nc2ccc(-c3cc(NS(=O)(=O)c4ccc(F)cc4)c(OC)c(C(N)=O)c3)cc2s1,< 4.30
15,COc1c(NS(=O)(=O)c2ccc(Cl)cc2)cc(-c2ccc3nc(NC(C)=O)nn3c2)cc1C(N)=O,4.50
16,COc1c(NS(=O)(=O)c2ccc(F)cc2)cc(-c2ccc3nc(NC(C)=O)sc3n2)cc1C(N)=O,5.37
17,CC(=O)Nc1nc2ccc(-c3cnc(Cl)c(NS(=O)(=O)c4ccc(F)cc4)c3)cc2s1,6.29
18,COc1c(NS(=O)(=O)C2CC2)cc(-c2ccc3nc(NC(=O)C4CC4)sc3c2)cc1C(N)=O,4.84
19,COc1c(NS(=O)(=O)c2ccc(F)cc2)cc(-c2ccc3nc(NC4CC4)sc3n2)cc1C(N)=O,4.45
20,CC(=O)Nc1nc2ccc(-c3cc(NS(=O)(=O)c4ccc(F)cc4)c(Cl)c(C(N)=O)c3)cn2n1,< 4.30
21,NC(=O)c1cc(NS(=O)(=O)c2ccc(F)cc2)cc(-c2ccc3nc(NC(=O)C4CC4)sc3c2)c1,< 4.30

# System: MCF7
# Assay: Antiproliferative activity against human MCF7 cells […] by MTT assay
# Type: functional, cell-based
# Settings: not given
row,Structure (SMILES),pIC50
1,NC(=O)c1cc(-c2ccc3nc(NC(=O)C4CC4)sc3c2)cc(NS(=O)(=O)c2ccc(F)cc2)c1Cl,< 4.30
2,Cn1c(=O)n(-c2ccc(C(C)(C)C#N)cc2)c2c3cc(-c4cnc5ccccc5c4)ccc3ncc21 [DACTOLISIB],6.26
3,COc1c(NS(=O)(=O)c2ccc(F)cc2)cc(-c2ccc3nc(NC(C)=O)sc3c2)cc1C(N)=O,6.30
4,COc1c(NS(=O)(=O)c2ccc(F)cc2)cc(-c2ccc3nc(NC(=O)C4CC4)sc3n2)cc1C(N)=O,4.66
5,COc1c(NS(=O)(=O)c2ccc(F)cc2)cc(-c2ccc3nc(NC(=O)C4CC4)sc3c2)cc1C(N)=O,5.80
6,COc1c(NS(=O)(=O)c2ccc(F)cc2)cc(-c2ccc3nc(NC(C)=O)sc3n2)cc1C(N)=O,4.90
7,CC(=O)Nc1nc2ccc(-c3cnc(Cl)c(NS(=O)(=O)c4ccc(F)cc4)c3)cc2s1,6.28
8,COc1c(NS(=O)(=O)c2ccc(F)cc2)cc(-c2ccc3nc(NC4CC4)sc3n2)cc1C(N)=O,4.48

# System: A549
# Assay: Antiproliferative activity against human A549 cells after 72 hrs by MTT assay
# Type: functional, cell-based
# Settings: A549, 72 h
# How it was run: (§1)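 Cells kept as monolayers in DMEM with 10% FBS, 5% CO2, 37 °C. Seeded at 3000-5000 cells/well, grown 24 h before dosing. Treated with 100.0, 10.0, 1.0, 0.1 and 0.01 μM of compound for 48 h. MTT (5 mg/ml in medium) added for 4 h, formazan pelleted, dissolved in DMSO, OD read at 490 nm. IC50 derived from inhibition ratios. Three separate experiments, each in triplicate.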
row,Structure (SMILES),pIC50
1,NC(=O)c1cc(-c2ccc3nc(NC(=O)C4CC4)sc3c2)cc(NS(=O)(=O)c2ccc(F)cc2)c1Cl,< 4.30
2,Cn1c(=O)n(-c2ccc(C(C)(C)C#N)cc2)c2c3cc(-c4cnc5ccccc5c4)ccc3ncc21 [DACTOLISIB],7.00
3,COc1c(NS(=O)(=O)c2ccc(F)cc2)cc(-c2ccc3nc(NC(C)=O)sc3c2)cc1C(N)=O,5.77
4,COc1c(NS(=O)(=O)c2ccc(F)cc2)cc(-c2ccc3nc(NC(=O)C4CC4)sc3n2)cc1C(N)=O,5.09
5,COc1c(NS(=O)(=O)c2ccc(F)cc2)cc(-c2ccc3nc(NC(=O)C4CC4)sc3c2)cc1C(N)=O,5.20
6,COc1c(NS(=O)(=O)c2ccc(F)cc2)cc(-c2ccc3nc(NC(C)=O)sc3n2)cc1C(N)=O,5.37
7,CC(=O)Nc1nc2ccc(-c3cnc(Cl)c(NS(=O)(=O)c4ccc(F)cc4)c3)cc2s1,6.70
8,COc1c(NS(=O)(=O)C2CC2)cc(-c2ccc3nc(NC(=O)C4CC4)sc3c2)cc1C(N)=O,4.33
9,COc1c(NS(=O)(=O)c2ccc(F)cc2)cc(-c2ccc3nc(NC4CC4)sc3n2)cc1C(N)=O,4.52

# System: not listed separately
# Assay: Antiproliferative activity against human U87MG cells after 72 hrs by MTT assay
# Type: functional, cell-based, U-87MG ATCC
# Settings: U-87 MG
# How it was run: as §1
row,Structure (SMILES),pIC50
1,NC(=O)c1cc(-c2ccc3nc(NC(=O)C4CC4)sc3c2)cc(NS(=O)(=O)c2ccc(F)cc2)c1Cl,4.75
2,Cn1c(=O)n(-c2ccc(C(C)(C)C#N)cc2)c2c3cc(-c4cnc5ccccc5c4)ccc3ncc21 [DACTOLISIB],5.63
3,COc1c(NS(=O)(=O)c2ccc(F)cc2)cc(-c2ccc3nc(NC(C)=O)sc3c2)cc1C(N)=O,5.32
4,COc1c(NS(=O)(=O)c2ccc(F)cc2)cc(-c2ccc3nc(NC(=O)C4CC4)sc3n2)cc1C(N)=O,4.69
5,COc1c(NS(=O)(=O)c2ccc(F)cc2)cc(-c2ccc3nc(NC(=O)C4CC4)sc3c2)cc1C(N)=O,5.54
6,COc1c(NS(=O)(=O)c2ccc(F)cc2)cc(-c2ccc3nc(NC(C)=O)sc3n2)cc1C(N)=O,4.66
7,CC(=O)Nc1nc2ccc(-c3cnc(Cl)c(NS(=O)(=O)c4ccc(F)cc4)c3)cc2s1,5.55
8,COc1c(NS(=O)(=O)C2CC2)cc(-c2ccc3nc(NC(=O)C4CC4)sc3c2)cc1C(N)=O,5.09
9,COc1c(NS(=O)(=O)c2ccc(F)cc2)cc(-c2ccc3nc(NC4CC4)sc3n2)cc1C(N)=O,4.38

# System: HCT-116
# Assay: Inhibition of PI3K/Akt signalling in human HCT116 cells assessed as reduction in AKT Ser473 phosphorylation at 1 uM after 1 hr by Western blot method
# Type: cell-based
# Settings: not given
# How it was run: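 HCT-116 cells seeded at 1×10^6/well in DMEM with 10% FBS and grown 16 h at 37 °C. Exposed to compound or DMSO for 1 h at 37 °C, then lysed in ice-cold buffer and clarified at 12000 rpm, 20 min, 4 °C. Protein measured by BCA and run on SDS-PAGE. Immunoblotted for AKT, p-Ser473 AKT and β-actin, with chemiluminescent detection and densitometry. Three independent experiments, each in duplicate.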
row,Structure (SMILES),inhibition
1,Cn1c(=O)n(-c2ccc(C(C)(C)C#N)cc2)c2c3cc(-c4cnc5ccccc5c4)ccc3ncc21 [DACTOLISIB],Active
2,COc1c(NS(=O)(=O)c2ccc(F)cc2)cc(-c2ccc3nc(NC(C)=O)sc3c2)cc1C(N)=O,Active

# System: not listed separately
# Assay: Antitumor activity against human HCT116 cells xenografted in BALB/C mouse assessed as reduction in tumor volume at 10 mg/kg, po dosed once daily for 14 days
# Type: functional
# Settings: HCT-116, 336 h
# How it was run: (§2)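 Male BALB/C nude mice (SPF, 18-20 g) received 3×10^6 HCT-116 cells subcutaneously in the flank. At 100 mm³ tumours, animals were randomised (8 controls, 5 per drug group). Compound given orally in NMP/PEG300 (1:9) once daily for 14 days; controls got vehicle. Tumour volume (length × width × width/2) recorded every 3-4 days. Sacrifice on day 26, inhibition ratios from tumour volume and weight. Mean ± standard error.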
row,Structure (SMILES),inhibition in vivo at 10 mg/kg [%]
1,COc1c(NS(=O)(=O)c2ccc(F)cc2)cc(-c2ccc3nc(NC(C)=O)sc3c2)cc1C(N)=O,40.1

# System: not listed separately
# Assay: Antitumor activity against human HCT116 cells xenografted in BALB/C mouse assessed as reduction in tumor volume at 30 mg/kg, po dosed once daily for 14 days
# Type: functional
# Settings: HCT-116, 336 h
# How it was run: as §2
row,Structure (SMILES),inhibition in vivo at 30 mg/kg [%]
1,Cn1c(=O)n(-c2ccc(C(C)(C)C#N)cc2)c2c3cc(-c4cnc5ccccc5c4)ccc3ncc21 [DACTOLISIB],24.2
2,COc1c(NS(=O)(=O)c2ccc(F)cc2)cc(-c2ccc3nc(NC(C)=O)sc3c2)cc1C(N)=O,46.9

# System: Mus musculus
# Assay: Toxicity in human HCT116 cells xenografted BALB/C mouse assessed as weight loss at 30 mg/kg, po dosed once daily for 14 days
# Type: organism-based, HCT-116
# Set-up: dose 30 mg/kg, route oral
# Settings: in vivo, 336 h
# How it was run: (§3)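 Male BALB/C nude mice (18-20 g) carried subcutaneous flank HCT-116 xenografts (3×10^6 cells), randomised at 100 mm³. Compound dosed orally in NMP/PEG300 (1:9) once daily for 14 days; controls got vehicle alone. Body weight recorded every 3-4 days until sacrifice on day 26.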
row,Structure (SMILES),Activity
1,Cn1c(=O)n(-c2ccc(C(C)(C)C#N)cc2)c2c3cc(-c4cnc5ccccc5c4)ccc3ncc21 [DACTOLISIB],Toxic

# System: Mus musculus
# Assay: Toxicity in human HCT116 cells xenografted BALB/C mouse assessed as weight loss at 10 to 30 mg/kg, po dosed once daily for 14 days
# Type: organism-based, HCT-116
# Set-up: dose 10-30 mg/kg, route oral
# Settings: in vivo, 336 h
# How it was run: as §3
row,Structure (SMILES),Activity
1,COc1c(NS(=O)(=O)c2ccc(F)cc2)cc(-c2ccc3nc(NC(C)=O)sc3c2)cc1C(N)=O,Non-toxic

# Source: ChEMBL document CHEMBL3351800, “Combination of 2-methoxy-3-phenylsulfonylaminobenzamide and 2-aminobenzothiazole to discover novel anticancer agents” (Bioorg Med Chem, 2014)
